The record followed here is ChEMBL document CHEMBL1139169, “Design, synthesis, and antiviral properties of 4'-substituted ribonucleosides as inhibitors of hepatitis C virus replication: the discovery of R1479” (Bioorg Med Chem Lett, 2007).

Data set [1] deals with Hepatitis C virus. The data set is described as follows: Antiviral activity against HCV 1b replicon in human 2209-23 cells assessed as inhibition of viral replication at 20 uM. As to conditions: genotype 1b. The class given is functional, Hepacivirus hominis. A digest of the protocol:
(§1)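 Huh-7 replicon cell line 2209-23. Compounds were tested at a single fixed concentration and scored as percent inhibition of replicon replication, or titrated to give the IC50, the concentration producing a 50% reduction in replicon replication.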
For orientation: Replicon systems follow genome replication, usually without infectious particles.

A short description of data set [2]: Cytotoxicity against human 2209-23 cells at 20 uM. It counts as cell-based. As to conditions: 2209-23, 20 µM.
The test system of data set [3] is Hepatitis C virus. The data set is described as follows: Antiviral activity against HCV 1b replicon in human 2209-23 cells assessed as inhibition of viral replication at 100 uM. As to conditions: genotype 1b. It counts as functional, Hepacivirus hominis.
The test system of data set [4] is Hepatitis C virus. In words: Antiviral activity against HCV 1b replicon in human 2209-23 cells. As to conditions: genotype 1b. It counts as functional, organism-based, Hepacivirus hominis. An outline of the steps: as §1
Data set [5] can be described thus: Cytotoxicity against human 2209-23 cells. The class given is cell-based.
Data set [6] is described as follows: Cytostatic activity against human 2209-23 cells. It counts as ADME, cell-based. As to conditions: read-out: CT50 (the source's name). A digest of the protocol: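 Replicon cells were tested for proliferation by measuring incorporation of tritiated thymidine into cellular DNA with a scintillation proximity assay (SPA). CT50 was taken as the cytostatic concentration.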

Data set [7] in a line: Cytotoxicity against human 2209-23 cells at 100 uM. The class given is cell-based. As to conditions: 2209-23, 100 µM.
Data set [8] has as its system Hepatitis C virus. In words: Inhibition of HCV 1b BK NS5B570 RNA polymerase. Also noted: species or system Hepatitis C virus subtype 1b. A digest of the protocol:
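NS5B570-BK polymerase activity was read as incorporation of radiolabeled nucleoside monophosphate into acid-insoluble RNA products, with HCV cIRES RNA as template.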

By inhibition is commonly meant the relative decrease from the control value, in per cent. As for `O=c1ccn([C@@H]2OC(CO)(CO)[C@@H](O)[C@H]2O)c(=O)[nH]1`, in the data set with Hepatitis C virus [1], the inhibition at 20 µM turned out to be 1%. The compound further gave an Activity in data set [2] of 0%.

Regarding `C=C[C@]1(CO)O[C@@H](n2ccc(=O)[nH]c2=O)[C@H](O)[C@@H]1O`, the inhibition at 100 µM in the data set on Hepatitis C virus [3] turned out to be 50%. The same compound gave an Activity in data set [2] of 0%.

In general, IC50 refers to the concentration needed to halve the response being measured. The term CC50 denotes the concentration that lowers cell viability or growth by half. Low values mean greater toxicity to the cells, high ones lower toxicity to the cells. Take `Nc1ccn([C@@H]2O[C@H](CO)[C@@H](O)[C@H]2F)c(=O)n1`: in the data set on Hepatitis C virus [4], it took 580 nM to reach half-maximal inhibition (IC50). This compound returned a cytotoxic concentration (CC50) in data set [5] above 100 µM. The GI50 in data set [6] worked out at 0.8 µM.

For the compound `Nc1ccn([C@@H]2OC(CO)(CO)[C@@H](O)[C@H]2O)c(=O)n1`, the inhibition at 20 µM in the data set on Hepatitis C virus [1] came to 13%. In data set [2], this compound yielded an Activity of 2%.

As to `C#C[C@]1(CO)O[C@@H](n2ccc(=O)[nH]c2=O)[C@H](O)[C@@H]1O`, in the data set on Hepatitis C virus [1], the inhibition at 20 µM turned out to be 0%. In data set [2], this compound yielded an Activity of 0%.

The compound `C=CC[C@]1(CO)O[C@@H](n2ccc(=O)[nH]c2=O)[C@H](O)[C@@H]1O` gave a 50% inhibitory concentration (IC50) with Hepatitis C virus [4] of 22000 nM. The 50% cytotoxic concentration (CC50) in data set [5] turned out to be 39 µM.

For the compound `CC#C[C@]1(CO)O[C@@H](n2ccc(=O)[nH]c2=O)[C@H](O)[C@@H]1O`, the inhibition at 100 µM with Hepatitis C virus [3] is 76%. The compound also showed an Activity in data set [7] of 19%.

In the case of `CCO[C@]1(CO)O[C@@H](n2ccc(N)nc2=O)[C@H](O)[C@@H]1O`, the inhibition at 20 µM with Hepatitis C virus [1] worked out at 11%. In data set [2], the Activity amounted to 0%.

`[N-]=[N+]=N[C@]1(CO)O[C@@H](n2ccc(=O)[nH]c2=O)[C@H](O)[C@@H]1O`: the inhibition at 20 µM in the data set with Hepatitis C virus [1] was found to be 13%. The same compound had an Activity in data set [2] of 17%. The compound also returned an IC50 in the data set with Hepatitis C virus [8] of 300 nM.

`C[C@@]1(O)[C@H](O)[C@@H](CO)O[C@H]1n1ccc(N)nc1=O` yielded an IC50 with Hepatitis C virus [4] of 1230 nM. The same compound registered a 50% cytotoxic concentration (CC50) in data set [5] above 33 µM. In addition, the GI50 in data set [6] is above 100 µM.

Regarding `C#C[C@]1(CO)O[C@@H](n2ccc(N)nc2=O)[C@H](O)[C@@H]1O`, the inhibition at 20 µM in the data set with Hepatitis C virus [1] amounted to 3%. Also, the Activity in data set [2] amounted to 0%. For the same compound, half-maximal inhibition in the data set with Hepatitis C virus [8] (IC50) was put at 2700 nM.

With `C=CC[C@]1(CO)O[C@@H](n2ccc(N)nc2=O)[C@H](O)[C@@H]1O`, the inhibition at 20 µM in the data set on Hepatitis C virus [1] is 0%. The compound also came in with an Activity in data set [2] of 0%.

As to `CC[C@]1(CO)O[C@@H](n2ccc(N)nc2=O)[C@H](O)[C@@H]1O`, in the data set on Hepatitis C virus [3], the inhibition at 100 µM came to 20%. For the same compound, in data set [7], the Activity is 20%.

Take `CC#C[C@]1(CO)O[C@@H](n2ccc(N)nc2=O)[C@H](O)[C@@H]1O`: the inhibition at 20 µM with Hepatitis C virus [1] stood at 11%. The same compound yielded an Activity in data set [2] of 0%.

As for `[N-]=[N+]=N[C@]1(CO)O[C@@H](n2ccc(N)nc2=O)[C@H](O)[C@@H]1O` [4'-AZIDOCYTIDINE], the inhibition at 20 µM in the data set on Hepatitis C virus [1] came to 97%. The Activity in data set [2] was determined as 13%. Also, the IC50 in the data set on Hepatitis C virus [4] was 1280 nM; in the data set with Hepatitis C virus [8], 290 nM. In data set [5], this compound returned a CC50 above 2000 µM. In addition, in data set [6], the GI50 is above 100 µM.

Turning to `N#C[C@]1(CO)O[C@@H](n2ccc(N)nc2=O)[C@H](O)[C@@H]1O`, the inhibition at 20 µM in the data set with Hepatitis C virus [1] was 99%. Besides, in data set [2], the Activity is recorded as 100%.

With `N#C[C@]1(CO)O[C@@H](n2ccc(=O)[nH]c2=O)[C@H](O)[C@@H]1O`, the inhibition at 20 µM in the data set with Hepatitis C virus [1] worked out at 0%. Besides, in data set [2], the Activity is 0%.

With `C=C[C@]1(CO)O[C@@H](n2ccc(N)nc2=O)[C@H](O)[C@@H]1O`, the inhibition at 100 µM in the data set with Hepatitis C virus [3] worked out at 53%. In data set [2], this compound showed an Activity of 0%.
